An excerpt weighted towards active compounds, which were near 2.4% of everything screened.
Neddylation inh: blocks human cullin neddylation | TR-FRET cullin neddylation, biochemical | inhibition, % at 25 µM | 360,000 compounds, 0.58% hits; in the data active = inhibition above about 36%
Rpn11 inh: Rpn11 (human) deubiquitinase inhibition; human 26S proteasome, Ub4-pepOG fluorescence polarization; 20S core pre-blocked with epoxomicin; inhibition, % at 20 µM; 360,000 compounds, 0.59% hits; AID 588493;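 active = inhibition at 20 µM, scaled to each plate's controls, above about 33%, limit read from the data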
Tb MetRS inh: blocks T. brucei methionyl-tRNA synthetase activity; purified T. brucei MetRS, ATP depletion, Kinase-Glo luminescence; inhibition, % at 11.9 µM; 360,000 compounds, 0.4% hits; AID 624268;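 active = inhibition above a per-plate cutoff of the control wells' mean inhibition plus 3 SD, cut at about 5.5% in these data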;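 also: 0% = DMSO wells median and 100% = median of wells with control inhibitor compound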
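Test system: purified T. brucei MetRS enzyme. Also added: ATP, methionine and E. coli bulk tRNA substrates. Compound: 11.9 µM single point. Schedule: 15 min enzyme-compound preincubation, 2 h reaction, 10 min detection, 25 °C. Signal: luciferase luminescence of residual ATP, Kinase-Glo. Evaluation: percent inhibition versus plate control medians. Controls: DMSO wells, low control.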
PREPL inhibitor: inhibitors of human prolyl oligopeptidase-like enzyme PREPL | recombinant PREPL, fluorescence polarization activity-based probe | inhibition, % at 5.96 µM | 320,000 compounds, 0.68% hits; in the data active = inhibition above about 43%;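 also: 0% = enzyme with DMSO and 100% = wells lacking enzyme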
CSN inh: CSN deneddylation inhibition; Q92905; inhibition, % at 12.5 µM; 360,000 compounds, 0.38% hits; Purified CSN, SCF-Nedd8-OG deneddylation, fluorescence polarization;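 active = pattern-corrected inhibition above about 35%, with an unprinted fluorescence ratio check between 0.5 and 1.5, limit read from the data, passing the limit was not always enough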;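 also: 0% = enzyme with substrate and 100% = substrate without enzyme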
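test system = HEK293T-derived human Csn5 enzyme | amount = 0.24 nM Csn5 enzyme, final concentration | medium = Tris/NaCl/DTT buffer, pH 7.5 | schedule = 90 min reaction at room temperature | signal = FP | evaluation = inhibition of Csn5 cleavage, % | compound dosing = single dose of 12.5 µM compound with 0.25% DMSO | probe or stimulus = 10 nM SCFSkp2-Nedd8OG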
HNF4A DNA FP: change in binding of human HNF4 alpha to DNA. P41235. HNF4a-FITC DNA binding, fluorescence polarization, 1 h. activity change, % at 10 µM. 360,000 compounds, 0.3% hits; in the data active = activity change above about 30%, passing the limit was not always enough
Target sequence (P41235 whole entry, looked up): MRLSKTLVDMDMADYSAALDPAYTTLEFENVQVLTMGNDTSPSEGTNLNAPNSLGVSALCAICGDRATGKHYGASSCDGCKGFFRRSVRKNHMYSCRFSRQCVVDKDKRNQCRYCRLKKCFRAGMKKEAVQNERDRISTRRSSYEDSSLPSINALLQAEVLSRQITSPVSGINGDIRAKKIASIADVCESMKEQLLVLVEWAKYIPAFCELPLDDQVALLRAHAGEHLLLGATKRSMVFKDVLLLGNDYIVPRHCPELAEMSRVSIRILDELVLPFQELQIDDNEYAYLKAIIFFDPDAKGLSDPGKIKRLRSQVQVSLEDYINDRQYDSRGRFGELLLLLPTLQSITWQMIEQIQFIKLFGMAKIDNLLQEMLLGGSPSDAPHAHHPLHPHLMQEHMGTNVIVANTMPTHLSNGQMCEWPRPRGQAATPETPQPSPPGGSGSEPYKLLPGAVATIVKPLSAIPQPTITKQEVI
CSN5 deneddyl: Csn5 (human) deneddylation inhibition, single-concentration validation | shares compounds with CSN inh | Csn5 deneddylation of SCF-Nedd8OG, fluorescence polarization, 90 min | inhibition, % at 16.6 µM | 540 compounds, 62% hits; in the data active = inhibition above about 50%;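 also: 0% = DMSO with enzyme and 100% = no enzyme wells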
MMP2 cntr CSN: MMP-2 (human) inhibition, counter-screen for CSN hits | shares compounds with CSN inh | recombinant MMP-2, FRET substrate fluorescence, 60 min | inhibition, % at 16.6 µM | 540 compounds, 33% hits;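 active = corrected plate-normalized z-score of 5 or more, or -5 or less, or inhibition of 15% or more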;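 also: plate controls were DMSO wells with enzyme for no effect and buffer wells lacking MMP-2 for full effect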
Thrombin cntr: thrombin (bovine) inhibition, counter-screen for CSN hits | shares compounds with CSN inh | bovine thrombin cleavage of Ub4-pepOG, fluorescence polarization | inhibition, % at 16.6 µM | 540 compounds, 49% hits | AID 720656;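 active = inhibition at or above a set limit, with a fluorescence interference ratio between 0.5 and a set maximum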
Numbers without * were called inactive; / = not tested or not shown.

SMILES	Neddylation inh	Rpn11 inh	Tb MetRS inh	PREPL inhibitor	CSN inh	HNF4A DNA FP	CSN5 deneddyl	MMP2 cntr CSN	Thrombin cntr
O=C1Nc2ccc(Br)cc2C12NNc1ccccc1O2 (stereo unspecified)	-98	/	1	42	52*	95	129*	-15	17*
CCc1ccc(NC(=O)[C@H](Cc2ccccc2)NC(=O)C2CCN(C(=O)[C@@H](N)CC(C)C)CC2)cc1	1	0	-3	8	-5	4	/	/	/
COC(=O)c1cc(S(=O)(=O)N2CCOCC2)c(Cl)cc1N1CCOCC1	4	2	0	2	-6	2	/	/	/
O=C(O)CN1C(=O)/C(=C\c2cc(Br)ccc2OCc2ccccc2Cl)SC1=S	-14	2	-1	13	38*	-2	26	8	2
O=C(NCc1ccccc1C(F)(F)F)c1cccc2c1C(=O)c1ccc(N3CCC(N4CCCCC4)CC3)cc1S2(=O)=O	-32	/	-1	/	143*	79	-46	-45*	46*
CCOC(=O)c1sc2nc3c(SCC(=O)O)cc(C(=O)c4cc(F)ccc4O)cn3c(=O)c2c1C	10	58*	-1	-18	76*	-5	22	34*	3
COC(=O)c1cc(C)nc2c1C(=O)C(=O)C=C2N1CCOCC1	-46	36	1	43	45*	3	28	2	-36
Cn1cccc1/C=C1\CC(C(C)(C)C)C/C(=C\c2cccn2C)C1=O (stereo unspecified)	-14	/	-1	-9	97*	140	93*	-34*	45
O=C(c1ccco1)N1CCN(C(=O)c2ccc(COc3ccc4c(c3)CCC4)o2)CC1	-5	6	-2	13	4	-3	/	/	/
CC(O)CN(CC(C)O)c1ccc2c(c1)Cc1cc([N+](=O)[O-])ccc1-2 (stereo unspecified)	-58	/	3	/	58*	94	38	4	82*
CCOc1cc(/C=N\NC(=O)OC)ccc1OC(=O)c1ccco1	-8	-3	-1	14	-3	2	/	/	/
CCc1cc2c3c(c(=O)oc2cc1OC(C)C(=O)O)CCCC3 (stereo unspecified)	/	-3	0	-3	-3	-3	/	/	/
COc1ccc(NC(=O)C2CC(c3ccc(Cl)cc3)=NO2)cc1OC (stereo unspecified)	7	0	0	38	-5	2	/	/	/
N#C/C(=C/c1ccc(N2CCOCC2)o1)C(=O)NC1CCCCC1	-108	/	-1	3	103*	172	120*	-5	88*
c1ccc(-n2cnc3cc(NCc4ccncc4)ccc32)cc1	13	13	0	29	8	4	/	/	/
COc1ccc(-c2cn3c(C)c(C(=O)Nc4cccc(C)n4)sc3n2)cc1	-59	26	-1	8	3	11	/	/	/
CCOC(=O)C1=C(O)/C(=C/c2cc(OC)c(O)c(OC)c2)SC1=Nc1ccc(OC)cc1	-9	/	-1	/	19	12	/	/	/
O=C(C1CCC(=O)N(C2CCCC2)C1)N1CCN(Cc2cccc(F)c2)CC1 (stereo unspecified)	1	-4	0	14	1	-4	/	/	/
COc1ccccc1-n1cc([C@@H]2C[C@H]3CN(c4ccccc4)C(=O)[C@]34CCCN24)cn1	2	/	0	-27	54*	65*	69*	-3	37*
CS(=O)(=O)N(CC(=O)N1CCc2ccccc2C1)c1ccccc1F	0	1	1	-26	-1	2	/	/	/
CCC(Cc1c(I)cc(I)c(N)c1I)C(=O)O (stereo unspecified)	-12	-5	-1	2	-2	-4	/	/	/
